How the values were obtained:
[1] = target: T1, Aminopeptidase N (Plasmodium falciparum FcB1/Columbia) (UniProt O96935); experiment: Inhibition of Plasmodium falciparum FcB1 M1 aminopeptidase at 10 uM
T1 sequence (whole entry): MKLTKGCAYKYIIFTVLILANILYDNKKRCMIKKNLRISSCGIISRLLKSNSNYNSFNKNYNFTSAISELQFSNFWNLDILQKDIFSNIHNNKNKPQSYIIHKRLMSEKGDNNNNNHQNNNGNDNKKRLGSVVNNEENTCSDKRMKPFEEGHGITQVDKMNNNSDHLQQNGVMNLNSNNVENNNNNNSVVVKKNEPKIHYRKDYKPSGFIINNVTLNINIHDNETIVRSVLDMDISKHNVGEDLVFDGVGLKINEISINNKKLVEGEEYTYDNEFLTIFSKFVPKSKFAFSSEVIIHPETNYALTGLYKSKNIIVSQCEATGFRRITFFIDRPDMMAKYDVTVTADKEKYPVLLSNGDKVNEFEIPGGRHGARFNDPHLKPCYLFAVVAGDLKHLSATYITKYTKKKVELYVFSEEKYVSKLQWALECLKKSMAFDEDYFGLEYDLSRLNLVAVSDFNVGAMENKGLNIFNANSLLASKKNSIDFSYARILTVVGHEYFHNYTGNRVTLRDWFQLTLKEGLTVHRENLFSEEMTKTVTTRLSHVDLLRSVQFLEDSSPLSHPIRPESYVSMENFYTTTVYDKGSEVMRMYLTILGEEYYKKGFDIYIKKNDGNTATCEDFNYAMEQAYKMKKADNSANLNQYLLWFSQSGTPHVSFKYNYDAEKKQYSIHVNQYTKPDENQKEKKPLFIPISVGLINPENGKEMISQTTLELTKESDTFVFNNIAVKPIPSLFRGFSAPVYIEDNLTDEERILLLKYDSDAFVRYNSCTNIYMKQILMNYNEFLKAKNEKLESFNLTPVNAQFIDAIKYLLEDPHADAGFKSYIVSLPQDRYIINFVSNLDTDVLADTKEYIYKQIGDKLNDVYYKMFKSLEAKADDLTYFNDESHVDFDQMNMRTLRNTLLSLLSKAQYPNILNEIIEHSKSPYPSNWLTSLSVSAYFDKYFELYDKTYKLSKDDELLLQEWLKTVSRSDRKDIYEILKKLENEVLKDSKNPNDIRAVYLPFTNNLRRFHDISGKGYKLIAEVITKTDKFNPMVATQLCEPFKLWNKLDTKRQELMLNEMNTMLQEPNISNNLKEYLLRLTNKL
Method in brief: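 Native enzyme purified from P. falciparum FcB1, diluted 10-fold in 25 mM Tris-HCl pH 7.4. Preincubated with inhibitor for 10 min at room temperature, then Leu-pNA substrate added (0.3 mM stock, Km 0.099 mM). Kinetics followed at 405 nm at room temperature. Initial velocities normalized to a no-inhibitor control. Single-point screen at 10 µM; IC50 from velocity versus inhibitor concentration curves. Bestatin used as reference.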

[2] = target: T2, Aminopeptidase N (Sus scrofa) (UniProt P15145); experiment: Inhibition of pig kidney microsomal APN at 10 uM
T2 sequence (whole entry): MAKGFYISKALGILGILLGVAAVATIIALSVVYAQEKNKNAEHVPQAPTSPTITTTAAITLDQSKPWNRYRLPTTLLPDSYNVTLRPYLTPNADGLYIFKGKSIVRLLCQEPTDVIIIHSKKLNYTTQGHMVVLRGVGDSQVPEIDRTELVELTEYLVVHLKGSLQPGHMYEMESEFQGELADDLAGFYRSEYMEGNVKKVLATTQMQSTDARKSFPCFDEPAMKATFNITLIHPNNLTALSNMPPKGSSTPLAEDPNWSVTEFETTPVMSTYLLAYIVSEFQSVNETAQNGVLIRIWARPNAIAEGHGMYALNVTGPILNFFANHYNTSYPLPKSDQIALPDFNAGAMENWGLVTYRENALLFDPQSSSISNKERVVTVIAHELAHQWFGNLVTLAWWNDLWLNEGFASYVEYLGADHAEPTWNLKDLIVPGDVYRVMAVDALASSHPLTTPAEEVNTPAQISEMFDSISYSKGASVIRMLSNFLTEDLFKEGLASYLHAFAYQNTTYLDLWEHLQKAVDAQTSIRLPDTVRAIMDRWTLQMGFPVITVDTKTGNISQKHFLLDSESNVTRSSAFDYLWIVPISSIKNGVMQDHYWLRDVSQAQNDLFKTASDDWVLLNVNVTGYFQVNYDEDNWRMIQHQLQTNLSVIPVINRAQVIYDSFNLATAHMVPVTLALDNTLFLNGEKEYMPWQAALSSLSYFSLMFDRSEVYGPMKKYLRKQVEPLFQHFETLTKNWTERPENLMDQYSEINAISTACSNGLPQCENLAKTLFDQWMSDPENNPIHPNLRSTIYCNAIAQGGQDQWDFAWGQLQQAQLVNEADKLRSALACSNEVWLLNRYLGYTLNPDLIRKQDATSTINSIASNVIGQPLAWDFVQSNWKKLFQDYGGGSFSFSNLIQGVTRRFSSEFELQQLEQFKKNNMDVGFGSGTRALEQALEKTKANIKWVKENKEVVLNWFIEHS
Method in brief: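 Porcine kidney microsomal APN (ammonium sulfate suspension) diluted 600-fold in 25 mM Tris-HCl pH 7.4. Preincubated with inhibitor for 10 min at room temperature, then Leu-pNA added (0.3 mM stock). Hydrolysis followed at 405 nm at room temperature. Rates normalized to a no-inhibitor control. Single point at 10 µM; IC50 from concentration-velocity curves. Bestatin used as reference.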

inhibition [1] [%]	inhibition [2] [%]	Compound
2	19	O=C(CC(=O)NCc1ccccc1)NO
-1	56	O=C(NO)C(Cc1ccccc1)C(=O)N1CCC(n2c(=O)[nH]c3ccccc32)CC1 (configuration not stated)
-6	41	O=C(NO)C(Cc1cccc(Oc2ccccc2)c1)C(=O)N1CCN(C(c2ccccc2)c2ccccc2)CC1 (configuration not stated)
67	75	O=C(NO)C(Cc1ccccc1)C(=O)NCc1ccc(C(F)(F)F)cc1 (configuration not stated)
-3	19	O=C(CC(=O)N[C@H]1CCN(Cc2ccccc2)C1)NO
-2	19	CC(C)CC(C(=O)NO)C(=O)N1CCN(C(c2ccccc2)c2ccccc2)CC1 (configuration not stated)
23	37	CC(C)CC(C(=O)NO)C(=O)N(C)Cc1ccccc1 (configuration not stated)
76	102	CC(C)CC(C(=O)NO)C(=O)NCCC(c1ccccc1)c1ccccc1 (configuration not stated)
51	31	NC(C(=O)NO)C(=O)NCc1cccc(Oc2ccccc2)c1 (configuration not stated)
37	-1	CC(C)CN(CCCCc1ccccc1)C(=O)C(N)C(=O)NO (configuration not stated)
-4	9	NC(C(=O)NO)C(=O)N1CCC2(CCNc3ccccc3O2)CC1 (configuration not stated)
75	56	O=C(NO)C(Cc1ccccc1)C(=O)N(CCc1ccccc1)Cc1ccccc1 (configuration not stated)
21	14	O=C(CC(=O)N1CCN(C(c2ccccc2)c2ccccc2)CC1)NO
29	47	O=C(NO)C(Cc1ccccc1)C(=O)NCCc1ccccn1 (configuration not stated)
56	42	NC(C(=O)NO)C(=O)NCCCCc1ccccc1 (configuration not stated)
-6	24	NC(C(=O)NO)C(=O)NCc1cccnc1 (configuration not stated)
41	81	O=C(NO)C(Cc1cccc(Oc2ccccc2)c1)C(=O)NCc1cccc(-c2ccccc2)c1 (configuration not stated)
12	34	NC(C(=O)NO)C(=O)N1CCC(n2c(=O)[nH]c3ccccc32)CC1 (configuration not stated)
2	15	O=C(CC(=O)NCCCc1ccccc1)NO
10	13	O=C(CC(=O)NCc1ccc(Cl)cc1)NO
-4	25	NC(C(=O)NO)C(=O)NC1CCN(Cc2ccccc2)CC1 (configuration not stated)
58	86	CC(C)CC(C(=O)NO)C(=O)N[C@H]1CCN(Cc2ccccc2)C1 (some centres not stated)
64	8	NC(C(=O)NO)C(=O)NCCCc1ccccc1 (configuration not stated)

More lines, now with the values behind:

Compound	inhibition [1] [%]	inhibition [2] [%]
O=C(NO)C(Cc1cccc(Oc2ccccc2)c1)C(=O)N1CCC(n2c(=O)[nH]c3ccccc32)CC1 (configuration not stated)	74	76
NC(C(=O)NO)C(=O)NCc1cccc(-c2ccccc2)c1 (configuration not stated)	35	62
CC(C)CC(C(=O)NO)C(=O)NCCCN(C)c1ccccc1 (configuration not stated)	66	81
O=C(CC(=O)N1CCC(n2c(=O)[nH]c3ccccc32)CC1)NO	6	19
O=C(CC(=O)NCCCCc1ccccc1)NO	19	36
CC(C)CC(C(=O)NO)C(=O)N(CCCCc1ccccc1)CC(C)C (configuration not stated)	42	60
CC(C)CC(C(=O)NO)C(=O)NCc1cccnc1 (configuration not stated)	-4	30
O=C(NO)C(Cc1cccc(Oc2ccccc2)c1)C(=O)NCCNc1cccc2ccccc12 (configuration not stated)	66	78
O=C(CC(=O)NC1Cc2ccccc2C1)NO	-2	12
CN(CCCNC(=O)C(Cc1ccccc1)C(=O)NO)c1ccccc1 (configuration not stated)	67	46
NC(C(=O)NO)C(=O)NCc1ccc(C(F)(F)F)cc1 (configuration not stated)	6	55
O=C(NO)C(Cc1cccc(Oc2ccccc2)c1)C(=O)NCCc1ccccc1 (configuration not stated)	98	88
O=C(NO)C(Cc1cccc(Oc2ccccc2)c1)C(=O)N1CCN(Cc2ccccc2)CC1 (configuration not stated)	84	47
CC(C)CC(C(=O)NO)C(=O)NCc1ccc(C(F)(F)F)cc1 (configuration not stated)	24	45
CC(C)CC(C(=O)NO)C(=O)N1CCC2(CCNc3ccccc3O2)CC1 (configuration not stated)	16	21
O=C(CC(=O)N1CCN(Cc2ccc3c(c2)OCO3)CC1)NO	7	11
O=C(NO)C(Cc1ccccc1)C(=O)N[C@H]1CCN(Cc2ccccc2)C1 (some centres not stated)	43	28

Compound	inhibition [1] [%]	inhibition [2] [%]
CN(CCCCc1ccccc1)C(=O)C(Cc1cccc(Oc2ccccc2)c1)C(=O)NO (configuration not stated)	80	95
CC(C)CC(C(=O)NO)C(=O)NC1CCN(Cc2ccccc2)CC1 (configuration not stated)	3	57
NC(C(=O)NO)C(=O)N1CCN(C(c2ccccc2)c2ccccc2)CC1 (configuration not stated)	-5	10
O=C(NO)C(Cc1ccccc1)C(=O)N1CCC2(CC1)C(=O)NCN2c1ccccc1 (configuration not stated)	40	22
CC(C)CC(C(=O)NO)C(=O)N1CCc2ccccc2C1 (configuration not stated)	74	90
O=C(NO)C(Cc1ccccc1)C(=O)N1CCN(C(c2ccccc2)c2ccccc2)CC1 (configuration not stated)	0	14
O=C(CC(=O)N1CCC2(CCNc3ccccc3O2)CC1)NO	-5	27
CC(C)CC(C(=O)NO)C(=O)NCc1cccc(-c2ccccc2)c1 (configuration not stated)	69	95
O=C(NO)C(Cc1cccc(Oc2ccccc2)c1)C(=O)N(CCc1ccccc1)Cc1ccccc1 (configuration not stated)	38	67
O=C(NO)C(Cc1cccc(Oc2ccccc2)c1)C(=O)N1CCC2(CC1)C(=O)NCN2c1ccccc1 (configuration not stated)	65	70
O=C(CC(=O)N1CCN(Cc2ccccc2)CC1)NO	8	23
O=C(NO)C(Cc1cccc(Oc2ccccc2)c1)C(=O)NCc1cccnc1 (configuration not stated)	99	85
O=C(CC(=O)NCCNc1cccc2ccccc12)NO	0	14
O=C(CC(=O)NCc1cccnc1)NO	3	18
O=C(NO)C(Cc1ccccc1)C(=O)NC1CCN(Cc2ccccc2)CC1 (configuration not stated)	3	21
CC(C)CC(C(=O)NO)C(=O)NCCNc1cccc2ccccc12 (configuration not stated)	42	93

From ChEMBL document CHEMBL1142961, “Novel selective inhibitors of the zinc plasmodial aminopeptidase PfA-M1 as potential antimalarial agents” (J Med Chem, 2007)
